Measurements reported in ChEMBL document CHEMBL4706700, “Oxa-adamantyl cannabinoids” (Bioorg Med Chem Lett, 2021).
Calls of active or inactive are those of the source. The rule behind the calls is not given here.

Legend:
[1] = target: Cannabinoid receptor 1 (Rattus norvegicus) (UniProt P20272); assay: Agonist activity at rat CB1 receptor expressed in HEK293 cells assessed as inhibition of forskolin-stimulated cAMP level stimulated for 30 mins followed by Eu-cAMP tracer addition and measured after 60 mins; format: functional, cell-based; settings: filed as agonist, time 90.0 min
Cannabinoid receptor 1 (Rattus norvegicus), sequence (P20272 whole entry): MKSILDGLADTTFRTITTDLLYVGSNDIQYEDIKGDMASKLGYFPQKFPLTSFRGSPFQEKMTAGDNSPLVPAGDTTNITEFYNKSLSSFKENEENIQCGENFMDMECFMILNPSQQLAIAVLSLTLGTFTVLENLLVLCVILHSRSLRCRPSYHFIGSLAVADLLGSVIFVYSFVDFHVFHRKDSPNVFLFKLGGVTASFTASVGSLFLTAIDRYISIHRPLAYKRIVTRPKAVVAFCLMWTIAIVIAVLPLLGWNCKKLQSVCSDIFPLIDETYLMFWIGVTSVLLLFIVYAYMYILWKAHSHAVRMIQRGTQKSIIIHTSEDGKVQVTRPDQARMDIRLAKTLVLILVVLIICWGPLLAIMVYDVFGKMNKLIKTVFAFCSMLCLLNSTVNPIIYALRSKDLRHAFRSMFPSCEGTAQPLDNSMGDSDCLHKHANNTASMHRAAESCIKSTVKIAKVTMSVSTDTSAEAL
Procedure, shortened: (§1)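 cAMP accumulation stimulated by forskolin, in HEK293 cells expressing rCB1 or hCB2. Forskolin-stimulated level set to 100%. EC50 obtained by nonlinear regression. […] Values are the average of two independent experiments, each run in triplicate.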

[2] = target: Cannabinoid receptor 1 (Rattus norvegicus) (UniProt P20272); assay: Agonist activity at rat CB1 receptor expressed in HEK293 cells assessed as inhibition of forskolin-stimulated cAMP level stimulated for 30 mins followed by Eu-cAMP tracer addition and measured after 60 mins relative to control; format: functional, cell-based; settings: filed as agonist, time 90.0 min; procedure, shortened: as §1
[3] = target: T1, Cannabinoid receptor 2 (Homo sapiens, UniProt P34972); assay: Agonist activity at human CB2 receptor expressed in HEK293 cells assessed as decrease in forskolin-stimulated cAMP level up to 2.3 uM stimulated for 30 mins followed by Eu-cAMP tracer addition and measured after 60 mins; format: functional, cell-based; settings: dose microM <=2.3, time 90.0 min; procedure, shortened: as §1
T1 sequence (P34972 whole entry): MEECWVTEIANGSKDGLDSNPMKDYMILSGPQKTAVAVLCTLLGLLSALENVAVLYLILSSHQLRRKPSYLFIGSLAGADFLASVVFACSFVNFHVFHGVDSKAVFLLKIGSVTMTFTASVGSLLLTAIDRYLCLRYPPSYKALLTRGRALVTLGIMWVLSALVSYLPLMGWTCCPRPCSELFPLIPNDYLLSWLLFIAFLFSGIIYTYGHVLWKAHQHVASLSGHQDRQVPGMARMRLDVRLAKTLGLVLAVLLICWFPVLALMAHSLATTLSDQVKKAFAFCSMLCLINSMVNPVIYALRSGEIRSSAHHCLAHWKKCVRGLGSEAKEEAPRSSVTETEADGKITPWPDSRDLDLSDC

[4] = target: T1, Cannabinoid receptor 2; assay: Displacement of [3H]CP55940 from human CB2 receptor expressed in HEK293 cell membrane by scintillation counting method; format: cell membranes
Procedure, shortened: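 Receptor source is rat brain membranes (CB1) or membranes from HEK293 cells expressing mouse or human CB2. Ki from competition curves by nonlinear regression. Ki is the mean of three independent experiments, each in triplicate.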

[5] = target: Cannabinoid receptor 2 (Mus musculus, UniProt P47936); assay: Displacement of [3H]CP55940 from mouse CB2 receptor expressed in HEK293 cell membrane by scintillation counting method; format: cell membranes
Cannabinoid receptor 2 (Mus musculus, UniProt P47936), sequence (P47936 whole entry): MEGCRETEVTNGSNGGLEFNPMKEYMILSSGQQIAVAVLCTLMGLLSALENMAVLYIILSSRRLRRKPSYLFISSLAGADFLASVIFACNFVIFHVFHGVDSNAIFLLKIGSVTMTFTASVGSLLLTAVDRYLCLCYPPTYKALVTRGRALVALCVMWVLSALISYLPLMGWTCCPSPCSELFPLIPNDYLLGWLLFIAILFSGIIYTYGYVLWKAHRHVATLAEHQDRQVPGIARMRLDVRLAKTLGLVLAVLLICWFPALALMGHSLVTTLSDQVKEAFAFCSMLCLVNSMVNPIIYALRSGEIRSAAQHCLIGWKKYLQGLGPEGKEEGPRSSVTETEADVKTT
Procedure, shortened: (§2)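 Competition binding with [3H]CP-55,940. Receptor source is rat brain membranes (CB1) or membranes from HEK293 cells expressing mouse or human CB2. Ki from competition curves by nonlinear regression. Ki is the mean of three independent experiments, each in triplicate.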

[6] = target: T2, Cannabinoid receptor 1 (Rattus norvegicus, UniProt P20272); assay: Displacement of [3H]CP55940 from rat brain CB1 receptor by scintillation counting method; format: tissue-based; procedure, shortened: as §2
T2 sequence (P20272 whole entry): as the sequence (P20272 whole entry) above

[7] = target: T2, Cannabinoid receptor 1; assay: Agonist activity at rat […] CB1 receptor assessed as decrease in forskolin-stimulated cAMP level stimulated for 30 mins followed by Eu-cAMP tracer addition and measured after 60 mins; format: functional
[8] = target: Cannabinoid receptor 1 (Rattus norvegicus) (UniProt P20272); assay: Irreversible binding affinity to rat brain CB1 receptor assessed as inhibition of [3H]CP55940 binding to receptor at 10 fold Ki by saturation curve assay relative to control; format: tissue-based; settings: filed as agonist
Procedure, shortened: (§3)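 Rat brain CB1 or HEK293 hCB2 membranes pretreated with the isothiocyanate ligand, then run in [3H]CP-55,940 saturation binding. Controls were processed in parallel without ligand. Percent covalent labeling = [Bmax(control) − Bmax(ligand)]/Bmax(control). At least two independent experiments in triplicate; mean ± SEM.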

[9] = target: T1, Cannabinoid receptor 2; assay: Irreversible binding affinity to human CB2 receptor expressed in HEK293 cells assessed as inhibition of [3H]CP55940 binding to receptor at 10 fold Ki by saturation curve assay relative to control; format: cell-based; procedure, shortened: as §3
[10] = Selectivity ratio of Ki for displacement of [3H]CP55940 from human CB2 receptor expressed in HEK293 cells to Ki for displacement of [3H]CP55940 from mouse CB2 receptor expressed in HEK293 cells; format: cell-based

SMILES: CC1(C)Oc2cc(C34CC5CC(CC(CN=[N+]=[N-])(C5)O3)C4)cc(O)c2[C@@H]2C[C@H](CO)CC[C@H]21
- inhibition [1]: Dose-dependent effect
- Emax [2]: 93%
- Activity [3]: inactive
- Ki [4]: 2.2 nM
- Ki [5]: 0.7 nM
- Ki [6]: 2 nM
- EC50 [7]: 0.9 nM

SMILES: CC1(C)Oc2cc(C34CC5CC(CC(C(N)=O)(C5)O3)C4)cc(O)c2[C@@H]2C[C@H](O)CC[C@H]21
- Ki [4]: 369 nM
- Ki [5]: 865 nM
- Ki [6]: 28.7 nM

SMILES: CC1(C)Oc2cc(C34CC5CC(CC(CN=C=S)(C5)O3)C4)cc(O)c2[C@@H]2C[C@H](O)CC[C@H]21
- inhibition [1]: Dose-dependent effect
- Bmax [8]: 65%
- Emax [2]: 88%
- Activity [3]: inactive
- Bmax [9]: 32%
- Ki [4]: 3.6 nM
- Ki [5]: 9.5 nM
- Ki [6]: 4.8 nM
- EC50 [7]: 0.8 nM

SMILES: CC1(C)Oc2cc(C34CC5CC(CC(CN=C=S)(C5)O3)C4)cc(O)c2[C@@H]2C[C@H](CO)CC[C@H]21
- inhibition [1]: Dose-dependent effect
- Emax [2]: 94%
- Activity [3]: inactive
- Ki [4]: 4.7 nM
- Ki [5]: 6.6 nM
- Ki [6]: 8.4 nM
- EC50 [7]: 0.9 nM

SMILES: CC1(C)Oc2cc(C34CC5CC(CC(CN=[N+]=[N-])(C5)O3)C4)cc(O)c2[C@@H]2C[C@H](O)CC[C@H]21
- inhibition [1]: Dose-dependent effect
- Emax [2]: 87%
- Activity [3]: inactive
- Ki [4]: 3.1 nM
- Ki [5]: 2.7 nM
- Ki [6]: 2.3 nM
- EC50 [7]: 3.1 nM

SMILES: CC1(C)Oc2cc(C34CC5CC(CC(C#N)(C5)O3)C4)cc(O)c2[C@@H]2C[C@H](O)CC[C@H]21
- Ki [4]: 31.7 nM
- Ki [5]: 1.6 nM
- Ki [6]: 26.6 nM
- Ratio Ki [10]: 20

SMILES: CC1(C)Oc2cc(C34CC5CC(CC(C(N)=O)(C5)O3)C4)cc(O)c2[C@@H]2C[C@H](CO)CC[C@H]21
- Ki [4]: 91.8 nM
- Ki [5]: 34.9 nM
- Ki [6]: 10.8 nM

SMILES: CCCCCCC(C)(C)c1ccc([C@@H]2C[C@H](O)CC[C@H]2CCCO)c(O)c1
- inhibition [1]: Dose-dependent effect
